{"data": "Experimental data collected from several papers", "organism": "Candida albicans", "note": "Lines come from different studies, so protocols differ."}
{"SMILES": "O=C(Cc1cc(O)c(O)c(O)c1)NCCCCCCCC[P+](c1ccccc1)(c1ccccc1)c1ccccc1.[Br-]", "effect on": "microbial growth", "technique": "broth dilution", "strain": "ATCC90028", "time": "24 h", "quantity": "MIC", "value": "> 32 µg/mL"}
{"SMILES": "C#CCCCCCCCCC=CCC(O)CC(O)CO (stereo not shown)", "effect on": "microbial growth", "technique": "broth dilution", "strain": "ATCC90028", "quantity": "IC50", "value": "> 8 µg/mL"}
{"SMILES": "O=C(CCCCCCCCCC[P+](c1ccccc1)(c1ccccc1)c1ccccc1)Nc1ccc(O)c(O)c1.[Br-]", "effect on": "microbial growth", "technique": "broth dilution", "strain": "ATCC90028", "time": "24 h", "quantity": "MIC", "value": "32 µg/mL"}
{"SMILES": "C[C@@H]1[C@H](O)[C@@H](C)/C=C/C=C/C=C/C=C/C=C/C=C/C=C/[C@H](O[C@@H]2O[C@H](C)[C@@H](O)[C@H](N)[C@@H]2O)C[C@@H]2O[C@](O)(C[C@@H](O)C[C@@H](O)[C@H](O)CC[C@@H](O)C[C@@H](O)CC(=O)O[C@H]1C)C[C@H](O)[C@H]2C(=O)O", "effect on": "microbial killing", "strain": "ATCC90028", "quantity": "MFC", "value": "2.5 µg/mL"}
{"SMILES": "O=C(O)c1cn(C2CC2)c2cc(N3CCNCC3)c(F)cc2c1=O", "effect on": "microbial growth", "technique": "broth dilution", "quantity": "MIC", "value": "12.5 µM"}
{"SMILES": "C[C@@H]1[C@H](O)[C@@H](C)/C=C/C=C/C=C/C=C/C=C/C=C/C=C/[C@H](O[C@@H]2O[C@H](C)[C@@H](O)[C@H](N)[C@@H]2O)C[C@@H]2O[C@](O)(C[C@@H](O)C[C@@H](O)[C@H](O)CC[C@@H](O)C[C@@H](O)CC(=O)O[C@H]1C)C[C@H](O)[C@H]2C(=O)O", "effect on": "microbial growth", "tested at": "1000 µg/mL", "quantity": "inhibition zone", "value": "21 mm"}
{"SMILES": "CCCCCCCOc1c(OC)cc(NC(C)CCCN)c2nc(C(C)(C)C)ccc12 (stereo not shown)", "effect on": "microbial killing", "strain": "ATCC90028", "quantity": "MFC", "value": "10 µg/mL"}
{"SMILES": "C[C@@H]1[C@H](O)[C@@H](C)/C=C/C=C/C=C/C=C/C=C/C=C/C=C/[C@H](O[C@@H]2O[C@H](C)[C@@H](O)[C@H](N)[C@@H]2O)C[C@@H]2O[C@](O)(C[C@@H](O)C[C@@H](O)[C@H](O)CC[C@@H](O)C[C@@H](O)CC(=O)O[C@H]1C)C[C@H](O)[C@H]2C(=O)O", "effect on": "microbial growth", "technique": "disc diffusion", "tested at": "35 µg/disc", "quantity": "inhibition zone", "value": "11 mm"}
{"SMILES": "C#CCCCCCCCCCCCC(O)CC(O)CO (stereo not shown)", "effect on": "microbial growth", "technique": "broth dilution", "strain": "ATCC90028", "quantity": "IC50", "value": "> 200 µg/mL"}
{"SMILES": "C[C@@H]1[C@H](O)[C@@H](C)/C=C/C=C/C=C/C=C/C=C/C=C/C=C/[C@H](O[C@@H]2O[C@H](C)[C@@H](O)[C@H](N)[C@@H]2O)C[C@@H]2O[C@](O)(C[C@@H](O)C[C@@H](O)[C@H](O)CC[C@@H](O)C[C@@H](O)CC(=O)O[C@H]1C)C[C@H](O)[C@H]2C(=O)O", "effect on": "microbial growth", "strain": "ATCC90028", "quantity": "IC50", "value": "300 nM"}
{"SMILES": "C[C@@H]1[C@H](O)[C@@H](C)/C=C/C=C/C=C/C=C/C=C/C=C/C=C/[C@H](O[C@@H]2O[C@H](C)[C@@H](O)[C@H](N)[C@@H]2O)C[C@@H]2O[C@](O)(C[C@@H](O)C[C@@H](O)[C@H](O)CC[C@@H](O)C[C@@H](O)CC(=O)O[C@H]1C)C[C@H](O)[C@H]2C(=O)O", "effect on": "microbial growth", "technique": "broth dilution", "strain": "ATCC90028", "quantity": "IC50", "value": "0.27 µg/mL"}
{"SMILES": "Cc1cc(N)c2ccccc2[n+]1CCCCCCCCCC[n+]1c(C)cc(N)c2ccccc21", "effect on": "microbial growth", "technique": "disc diffusion", "tested at": "50 µg/disc", "quantity": "inhibition zone", "value": "13 mm"}
{"SMILES": "Clc1ccccc1C(c1ccccc1)(c1ccccc1)n1ccnc1", "effect on": "microbial growth", "technique": "disc diffusion", "tested at": "100 µg/mL", "quantity": "inhibition zone", "value": "21 mm"}
